The record followed here is ChEMBL document CHEMBL4699576, “Oxidized Juncuenin B Analogues with Increased Antiproliferative Activity on Human Adherent Cell Lines: Semisynthesis and Biological Evaluation” (J Nat Prod, 2020).

Experiment [1] concerns NIH3T3. Put plainly: Antiproliferative activity against mouse NIH/3T3 cells assessed as reduction in cell viability at 0.1 to 30 uM after 72 hrs by MTT assay. The experiment is classed as functional, cell-based. As to conditions: dose microM 0.1-30, time 72.0 hrs. The method in brief:
(§1)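 Cells were grown in MEM with 10% FBS, 1% nonessential amino acids and 1% penicillin–streptomycin–amphotericin B at 37 °C in humidified 5% CO2. They were seeded at 5000 cells/well and exposed to 0.1–30 μM compound for 72 h. MTT (5 mg/mL solution) was added for 4 h, and formazan was dissolved in DMSO and read at 545 nm against untreated cells. IC50 values came from normalized sigmoidal dose–response fits.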

Experiment [2] has as its system A2780. Put plainly: Antiproliferative activity against human A2780 cells assessed as reduction in cell viability at 0.1 to 30 uM after 72 hrs by MTT assay. The experiment is classed as functional, cell-based. As to conditions: dose microM 0.1-30, time 72.0 hrs. An outline of the steps:
as §1
For orientation: Tetrazolium assays rely on reduction of a dye to a coloured formazan, in cell work by metabolically active cells.

Experiment [3] concerns MCF7. Put plainly: Antiproliferative activity against human MCF7 cells assessed as reduction in cell viability at 0.1 to 30 uM after 72 hrs by MTT assay. As to conditions: dose microM 0.1-30, time 72.0 hrs.
Experiment [4] concerns C-33-A. Put plainly: Antiproliferative activity against human C33A cells assessed as reduction in cell viability at 0.1 to 30 uM after 72 hrs by MTT assay. To be noted: dose microM 0.1-30, time 72.0 hrs. The class given is functional, cell-based. An outline of the steps: (§2)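 C33A cells were kept in MEM with 10% FBS, 1% nonessential amino acids and 1% penicillin–streptomycin–amphotericin B at 37 °C under 5% CO2. They were seeded at 10 000 cells/well and treated with 0.1–30 μM for 72 h. MTT (5 mg/mL solution) was added for 4 h, and formazan was dissolved in DMSO and read at 545 nm against untreated controls. IC50 values came from normalized sigmoidal curve fits.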

Experiment [5] deals with HeLa. Put plainly: Antiproliferative activity against human HeLa cells assessed as reduction in cell viability at 0.1 to 30 uM after 72 hrs by MTT assay. As to conditions: dose microM 0.1-30, time 72.0 hrs.
In experiment [6] the test system is C-33-A. Put plainly: Antiproliferative activity against human C33A cells assessed as reduction in cell viability after 72 hrs by MTT assay. The class given is functional, cell-based. The method in brief: as §2
Experiment [7] concerns A2780. Put plainly: Antiproliferative activity against human A2780 cells assessed as reduction in cell viability after 72 hrs by MTT assay. To be noted: A2780, 72 h. The experiment is classed as functional, cell-based. The method in brief: as §1
In experiment [8] the test system is T47D. Put plainly: Antiproliferative activity against human T47D cells assessed as reduction in cell viability at 0.1 to 30 uM after 72 hrs by MTT assay. The class given is functional, cell-based. To be noted: dose microM 0.1-30, time 72.0 hrs. The method in brief:
as §1

Experiment [9] deals with HeLa. Put plainly: Antiproliferative activity against human HeLa cells assessed as reduction in cell viability after 72 hrs by MTT assay. The experiment is classed as functional, cell-based. An outline of the steps:
as §1

For experiment [10], the system named is NIH3T3. Put plainly: Antiproliferative activity against mouse NIH/3T3 cells assessed as reduction in cell viability after 72 hrs by MTT assay. The class given is functional, cell-based. As to conditions: NIH3T3, 72 h. An outline of the steps: as §1
Experiment [11] deals with T47D. Put plainly: Antiproliferative activity against human T47D cells assessed as reduction in cell viability after 72 hrs by MTT assay. The experiment is classed as functional, cell-based. The method in brief: as §1
Experiment [12] concerns SiHa. Put plainly: Antiproliferative activity against human SiHa cells assessed as reduction in cell viability at 0.1 to 30 uM after 72 hrs by MTT assay. The class given is functional, cell-based. As to conditions: dose microM 0.1-30, time 72.0 hrs. An outline of the steps:
as §1

The subject of experiment [13] is SiHa. Put plainly: Antiproliferative activity against human SiHa cells assessed as reduction in cell viability after 72 hrs by MTT assay. The experiment is classed as functional, cell-based. An outline of the steps:
as §1

Another experiment relates to AGS. Put plainly: Antiproliferative activity against human AGS cells assessed as reduction in cell viability after 48 hrs by Alamar Blue assay. The experiment is classed as functional, cell-based. A general note: Alamar Blue is a resazurin reagent that responds to reducing activity.
For another experiment, the system named is SGC-7901. Put plainly: Antiproliferative activity against human SGC-7901 cells assessed as reduction in cell viability after 48 hrs by Alamar Blue assay. The experiment is classed as functional, cell-based. As to conditions: SGC-7901, 48 h.
Experiment [14] concerns MCF7. Put plainly: Antiproliferative activity against human MCF7 cells assessed as reduction in cell viability after 72 hrs by MTT assay. The experiment is classed as functional, cell-based. As to conditions: MCF7, 72 h. The method in brief:
as §1

The next experiment relates to MDA-MB-231. Put plainly: Antiproliferative activity against human MDA-MB-231 cells assessed as reduction in cell viability after 72 hrs by MTT assay. The experiment is classed as functional, cell-based. As to conditions: MDA-MB-231, 72 h.
Experiment [15] can be described thus: Selectivity ratio of IC50 for antiproliferative activity against human T47D cells to IC50 for antiproliferative activity against human MCF7 cells. The experiment is classed as functional.

Active and inactive are the calls of the source. The rule behind the calls is not given here. Some results are limits rather than exact numbers.

For the molecule `C=CC1=C(C)C(=O)C=C2C3(OCC)C=CC(=O)C(C)=C3CCC21OCC` (racemic), the outcome with NIH3T3 [1], in the experiment with A2780 [2], in the experiment on MCF7 [3], in the experiment with C-33-A [4] and in the experiment on HeLa [5] was inactive.

As a reminder, the IC50 is the midpoint of a concentration-inhibition curve. Turning to `C=CC1=C(C)C(=O)C=C2c3ccc(O)c(C)c3CC[C@@]21OCC`, the IC50 with C-33-A [6] is 4.9 µM; in the experiment with A2780 [7], 2.8 µM; in the experiment on HeLa [9], 3.7 µM; in the experiment with NIH3T3 [10], more than 30 µM; in the experiment with T47D [11] it was 8.8 µM. Moreover, the outcome in the experiment on MCF7 [3], with T47D [8] and in the experiment with HeLa [5] was Active. The result in the experiment with SiHa [12] was inactive.

On to `C=CC1=C(C)C(=O)C=C2C3=C(CC[C@]21OC)[C@@](C)(OC)C(=O)C=C3` (stereo in doubt), for which the 50% inhibitory concentration (IC50) in the experiment with NIH3T3 [10] was more than 30 µM; in the experiment with SiHa [13] it was 20 µM; in the experiment on T47D [11], 15 µM.

Take `C=CC1=C(C)C(=O)C(OCCCC)(OCCCC)c2c1ccc1c2C=CC(=O)C1(C)OCCCC` (racemic): the outcome with NIH3T3 [1], in the experiment with A2780 [2], in the experiment with MCF7 [3], in the experiment with C-33-A [4] and in the experiment with HeLa [5] was inactive.

Turning to `C=CC1=C(C)C(=O)C=C2C3(OC)C=CC(=O)C(C)=C3CCC21OC` (racemic; 2b), the result with NIH3T3 [1], with A2780 [2], with MCF7 [3], in the experiment on C-33-A [4] and with HeLa [5] was inactive.

Consider `C=Cc1cc(O)cc2ccc3c(C)c(O)ccc3c12`, for which the concentration for half-maximal inhibition (IC50) turned out to be 32.9 µM in the experiment with AGS and 35.9 µM with SGC-7901.

As for `C=CC1=C(C)C(=O)C=C2c3ccc(O)c(C)c3CC[C@]21OCC`, the outcome in the experiment with A2780 [2], in the experiment with C-33-A [4], in the experiment on SiHa [12] and in the experiment with HeLa [5] was inactive.

Turning to `C=CC1=C(C)C(=O)C=C2C3=C(CC[C@@]21OC)[C@@](C)(OC)C(=O)C=C3` (stereo in doubt), the IC50 in the experiment on SiHa [13] was determined as 20 µM; in the experiment with T47D [11], 15 µM.

Turning to `C=CC1=C(C)C(=O)C=C2c3ccc(O)c(C)c3CC[C@@]21OC`, the IC50 in the experiment on C-33-A [6] amounted to 5.3 µM; with A2780 [7] it was 8.7 µM; in the experiment on HeLa [9] it was 0.9 µM; in the experiment with NIH3T3 [10] it was 25.8 µM; in the experiment with MCF7 [14], 6.2 µM. The outcome with T47D [8] and in the experiment with HeLa [5] was Active.

As to `C=CC1=C2CCc3c(ccc(O)c3C)C2=CC(=O)C1(C)OCC` (racemic), the result with NIH3T3 [1], in the experiment with A2780 [2], with MCF7 [3], in the experiment with C-33-A [4] and in the experiment with HeLa [5] was inactive.

Consider `C=CC1=C(C)C(=O)C=C2c3ccc(O)c(C)c3CC[C@]21OC`, for which the result in the experiment with A2780 [2], in the experiment with MCF7 [3], in the experiment on C-33-A [4] and in the experiment on HeLa [5] was inactive.

On to `C=Cc1c(C)c(O)c(OC)c2c3c(ccc12)C(C)(OC)C(=O)C=C3` (racemic), for which the result in the experiment with NIH3T3 [1], in the experiment with A2780 [2], in the experiment with MCF7 [3], with C-33-A [4] and with HeLa [5] was inactive.

In the case of `C=Cc1c(C)c(O)cc2c1CCc1c-2ccc(O)c1C`, the IC50 in the experiment on MDA-MB-231 was 9.4 µM; with A2780 [7], 7.3 µM; with HeLa [9], 2.9 µM; in the experiment with NIH3T3 [10], more than 30 µM; in the experiment with MCF7 [14] it was 11.7 µM. Further, the “Ratio IC50” value in experiment [15] was 2.5.

As for `C=CC1=C(C)C(=O)C=C2C3=C(CC[C@]21OC)[C@](C)(OC)C(=O)C=C3` (stereo in doubt), the IC50 with SiHa [13] was 20 µM; in the experiment with T47D [11], 15 µM.

Turning to `C=CC1=C(C)C(=O)C=C2C3=C(CCC21OCC)C(C)(OCC)C(=O)C=C3` (racemic; 6b), the outcome in the experiment on NIH3T3 [1], in the experiment on A2780 [2], in the experiment on MCF7 [3], in the experiment on C-33-A [4] and with HeLa [5] was Active.

On to `C=CC1=C(C)C(=O)C=C2C3(OC)C=CC(=O)C(C)=C3CCC21OC` (racemic; 2a), for which the result with NIH3T3 [1], in the experiment with A2780 [2], in the experiment on MCF7 [3], in the experiment with C-33-A [4] and in the experiment on HeLa [5] was inactive.

With `C=CC1=C(C)C(=O)C=C2C3=C(CCC21OCC)C(C)(OCC)C(=O)C=C3` (racemic; 6a), the result with NIH3T3 [1], in the experiment with A2780 [2], in the experiment on MCF7 [3], in the experiment with C-33-A [4] and in the experiment on HeLa [5] was Active.

On to `C=CC1=C(C)C(=O)C=C2C3=C(CC[C@@]21OC)[C@](C)(OC)C(=O)C=C3` (stereo in doubt), for which the IC50 was 5.3 µM with C-33-A [6]; 7.7 µM in the experiment with A2780 [7]; 21.6 µM with NIH3T3 [10]; 20 µM with SiHa [13]; 15 µM in the experiment on T47D [11]. Besides, the outcome in the experiment with T47D [8] and with HeLa [5] was Active.

In the case of `C=Cc1c(C)c(O)cc2c3c(ccc12)C(C)(OCC)C(=O)C=C3` (racemic), the outcome in the experiment on NIH3T3 [1], with A2780 [2], in the experiment on MCF7 [3], in the experiment with C-33-A [4] and in the experiment on HeLa [5] was inactive.
